Experimental data reported in ChEMBL document CHEMBL1125363, “Novel piperidine sigma receptor ligands as potential antipsychotic drugs” (J Med Chem, 1992).

What was measured:
[1] = molecular target: T1, Serotonin 2 (5-HT2) receptor (Mus musculus, UniProt Q02152+P34968+P35363); test: The compound was tested in vitro for its binding affinity towards 5-hydroxytryptamine 2 receptor; format: protein assay
[2] = molecular target: T2, D(2) dopamine receptor (Mus musculus, UniProt P61168); test: The compound was tested in vitro for its binding affinity towards Dopamine receptor D2
[3] = molecular target: Sigma non-opioid intracellular receptor 1 (Mus musculus, UniProt O55242); test: In vitro binding affinity for the mouse sigma opioid receptor
[4] = organism: Mus musculus; test: Oral potency tested by using anti-mescaline test; format: functional
Summary of the method: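 Mice; mescaline was given to evoke hallucinogen-type behaviour, and the test compound was dosed orally to antagonise it. Potency is the ED50 in mg/kg po. Some ED50s are the average of three measurements.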

[5] = molecular target: T1, Serotonin 2 (5-HT2) receptor; test: In vitro binding affinity for serotonin 5-hydroxytryptamine (5-HT) 2 receptors; format: protein assay
[6] = molecular target: T2, D(2) dopamine receptor; test: In vitro binding affinity towards dopamine receptor D2
[7] = organism: Mus musculus; test: Oral potency tested using apomorphine induced climbing test; format: functional
[8] = organism: Mus musculus; test: (§1) Oral potency by using Anti aggression test; format: functional
Summary of the method: (§2)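 Mice were held in prolonged isolation, then exposed to intruders. The aggressive response was scored after oral dosing of the test compound. Potency is the ED50 in mg/kg po.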

[9] = molecular target: D(1A) dopamine receptor (Mus musculus, UniProt Q61616); test: The compound was tested in vitro for its binding affinity towards dopamine receptor D1
[10] = organism: Rattus norvegicus; test: Oral potency tested using 5HTP induced head twitch test; format: functional
[11] = organism: Rattus norvegicus; test: The compound was tested for blocking the rotation induced by (+)-SKF 10047 in brain-lesioned rats.; format: functional
Summary of the method: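 Rats with brain lesions were challenged with (+)-SKF 10047 to induce rotation. The test compound was given orally to block rotation. Reported as the ED50 in mg/kg po.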

[12] = as §1; format: functional; summary of the method: as §2
[13] = organism: Mus musculus; test: Oral potency by using Anti aggression test

Chain of Sigma non-opioid intracellular receptor 1 (O55242 whole entry): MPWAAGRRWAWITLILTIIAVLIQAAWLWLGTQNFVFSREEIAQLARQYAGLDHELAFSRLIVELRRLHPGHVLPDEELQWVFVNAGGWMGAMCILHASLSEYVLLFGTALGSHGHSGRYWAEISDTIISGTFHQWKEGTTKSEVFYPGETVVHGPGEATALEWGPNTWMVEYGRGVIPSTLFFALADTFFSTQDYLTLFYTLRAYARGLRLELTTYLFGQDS
T2 sequence (P61168 whole entry): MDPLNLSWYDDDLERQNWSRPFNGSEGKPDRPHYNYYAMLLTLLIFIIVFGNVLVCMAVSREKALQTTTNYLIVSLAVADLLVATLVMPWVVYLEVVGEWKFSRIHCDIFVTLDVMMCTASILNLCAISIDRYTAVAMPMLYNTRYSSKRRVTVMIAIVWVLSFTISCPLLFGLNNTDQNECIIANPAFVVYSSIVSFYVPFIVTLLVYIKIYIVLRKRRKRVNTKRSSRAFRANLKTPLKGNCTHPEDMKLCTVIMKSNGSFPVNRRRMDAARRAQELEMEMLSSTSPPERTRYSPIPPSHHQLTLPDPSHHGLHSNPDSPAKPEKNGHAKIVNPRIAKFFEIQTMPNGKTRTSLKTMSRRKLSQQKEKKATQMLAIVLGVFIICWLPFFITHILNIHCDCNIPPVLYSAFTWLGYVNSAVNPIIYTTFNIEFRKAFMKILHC
Chain of D(1A) dopamine receptor (Q61616 whole entry): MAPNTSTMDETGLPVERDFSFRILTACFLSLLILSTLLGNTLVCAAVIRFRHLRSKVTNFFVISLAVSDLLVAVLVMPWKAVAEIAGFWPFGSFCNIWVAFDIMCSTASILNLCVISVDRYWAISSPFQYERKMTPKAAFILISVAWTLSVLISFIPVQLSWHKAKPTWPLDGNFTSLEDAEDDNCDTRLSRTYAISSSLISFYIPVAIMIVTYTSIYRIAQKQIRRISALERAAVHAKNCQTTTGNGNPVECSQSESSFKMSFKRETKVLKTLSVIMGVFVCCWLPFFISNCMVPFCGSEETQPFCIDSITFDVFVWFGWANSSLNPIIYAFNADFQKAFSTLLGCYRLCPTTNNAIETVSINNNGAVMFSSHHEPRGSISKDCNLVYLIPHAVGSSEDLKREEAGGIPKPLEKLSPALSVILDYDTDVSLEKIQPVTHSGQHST

Row | SMILES | Ki [1] | IC50 [2] | Ki [3] | Ki [5] | IC50 [6] | Ki [9] | ED50 [4] | ED50 [7] | ED50 [8] | ED50 [10] | ED50 [11] | ED50 [12] | ED50 [13]
1 | Fc1ccc(SCC2CCN(CCC3CC3)CC2)cc1 | 53 nM | 1700 nM | 5 nM |  |  |  | > 10 mg/kg |  |  |  |  |  | 
2 | CC(C)(C)c1ccc(OCC2CCN(CC3CC3)CC2)cc1 |  |  | 14 nM | > 1000 nM | 3150 nM |  | < 30 mg/kg | > 30 mg/kg | > 30 mg/kg |  |  |  | 
3 | O.O=C(CC1CCN(Cc2ccccc2)CC1)c1ccc(F)cc1.O=C(O)/C=C\C(=O)O |  |  | 1 nM | 20 nM | 1550 nM |  | 4.8 mg/kg | 18 mg/kg | 8.6 mg/kg | 2.8 mg/kg |  |  | 

Continued, in another order:

Row | Ki [1] | IC50 [2] | Ki [3] | Ki [5] | IC50 [6] | Ki [9] | SMILES | ED50 [4] | ED50 [7] | ED50 [8] | ED50 [10] | ED50 [11] | ED50 [12] | ED50 [13]
4 |  |  | 11 nM | > 10000 nM | > 10000 nM | > 10000 nM | N#Cc1ccc(C(=O)CC2CCN(CC3CC3)CC2)cc1.O=C(O)/C=C/C(=O)O | 0.8 mg/kg | > 90 mg/kg |  | 22.3 mg/kg | 5.3 mg/kg | 0.44 mg/kg | 
5 |  |  | 10 nM | 15 nM |  |  | Br.O=C(CC1CCN(CC2CC2)CC1)c1ccc(F)cc1 | 0.35 mg/kg | 15 mg/kg |  | 1.8 mg/kg | 2.4 mg/kg |  | 1.9 mg/kg
